UPR CHOP act: activators of apoptotic CHOP UPR arm, primary screen, cell-based, CHO-CHOP luciferase reporter, luminescence, uHTS. UPR activation; percent of tunicamycin response over DMSO baseline. activation, % at 10 µM. 330,000 compounds, 0.34% hits;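 active means at 10 µM dose, activation of 40% or more, normalized to positive control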;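 further: 100% = tunicamycin at 10 µg/mL and 0% = DMSO alone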
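Test system: CHO CHOP reporter cells. Input: 500 CHO-CHOP cells per well. Medium: F12 with 10% FBS. Technique: luciferase luminescence. Measure: percent activation relative to tunicamycin control. Dosing: 10 µM compound, 0.5% DMSO. Timing: 16-18 h cell attachment, then 6 h compound exposure, 37 °C.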
MPTP inh: mitochondrial permeability transition pore inhibitors, primary screen, biochemical, isolated mouse mitochondria, absorbance. 360,000 compounds, 1.4% hits. AID 602449, 2012. inhibition, % at 10 µM. Ca2+ swelling absorbance, 30 min;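 active means inhibition of 50% or more, scaled per plate between neutral and stimulator controls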;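 further: 0% = DMSO wells given calcium and 100% = 1 mM EGTA wells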
GRIN3A LBD mod: binders of NR3A ligand-binding domain, primary screen, biophysical, differential scanning fluorimetry, uHTS. NR3A LBD differential scanning fluorimetry, Tm shift; 0% = protein alone, 100% = glycine-bound protein. Tm shift relative to glycine control, % at 25 µM. 340,000 compounds, 2.5% hits. AID 1259313, 2017;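 active means melting temperature shift of at least 10% of the positive control shift, at one fixed dose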
aDG glyco act: activators of alpha-DG glycosylation, primary screen, uHTS, Pro5-aDG cells, AlphaScreen; alpha-DG glycosylation AlphaScreen (IIH6); 0% Pro5, 100% B10-LARGE cell signal; activation, % at 10 µM; 360,000 compounds, 0.22% hits;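 active means activation of at least 8% versus controls, or a plate z-score of at least 8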;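 further: Pro5 are CHO cells carrying HIG-tagged alpha-DG that lacks glycosylation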
CHOP inhibitor: inhibitors of CHOP promoter induction, primary screen, cell-based, unfolded protein response, luciferase reporter. CHO-K1 CHOP-promoter luciferase, tunicamycin-induced, 15-18 h. inhibition, % at 10 µM. 220,000 compounds, 3.8% hits. AID 2732, 2010;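 active means compounds that reduced the stress-induced luciferase reporter signal by more than about 70% of percent inhibition, limit read from the data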;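 further: 0% = tunicamycin plus vehicle and 100% = wells without tunicamycin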
XBP1 UPR activ: activators of adaptive XBP1 UPR arm, primary screen, cell-based, CHO-XBP1 luciferase reporter, luminescence, uHTS | IRE1-XBP1 UPR activation; percent of tunicamycin response, DMSO as zero | activation, % at 20 µM | 330,000 compounds, 0.33% hits;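 active means versus positive control, 20 µM dose yields 30% or more activation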;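 further: 100% = tunicamycin at 10 µg/mL and 0% = DMSO only wells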
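Material: CHO cell line with stable XBP1 luciferase reporter; schedule: 16-18 h cell attachment at 37 °C, then 6 h compound exposure; signal: glow luminescence from Steady-Glo reagent; medium: serum-containing F12 medium, 10% FBS; benchmarks: tunicamycin 10 µg/mL and vehicle-only wells; read-out: percent activation relative to tunicamycin reference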
* marks the source's active call; other numbers are inactive results; . = no result given. The list is not random: actives were taken first. Their share in the collection is about 5.6%.

SMILES	UPR CHOP act	MPTP inh	GRIN3A LBD mod	aDG glyco act	CHOP inhibitor	XBP1 UPR activ
Cn1c(N)c(C(=O)CSc2nc(C3CC3)n(-c3ccccc3)n2)c(=O)n(C)c1=O	-3	0	0	0	.	-1
COc1ccc(OC)c2c1C(=O)C(Cl)=C(Cl)C2=O	-8	5	-23	0	106*	-11
CC1CCCC(NC(=O)COC(=O)c2cc3ccccc3oc2=O)C1C (centres undefined)	2	-3	1	0	.	3
CCCCOC(=O)Nc1nnc(-c2ccccc2OC)s1	-1	2	2	0	83*	0
CN1C(=O)C(CC(=O)NCC2CCCCC2)SC1=Nc1ccccc1 (centres undefined)	0	0	4	0	37	1
COc1ccc2cc3c(N)nn(C(=O)Cc4c[nH]c5ccccc45)c3nc2c1	-4	1	8	0	79*	-3
CCn1c(SCC(=O)N2CCCc3ccccc32)nc2c1c(=O)n(C)c(=O)n2C	1	-2	-1	0	19	2
O=C(/C=C/c1ccc(Cl)cc1)NCCSc1ccccc1	-1	45	-1	0	22	0
COc1ccc2nc(N/C(N)=N/C(=S)Nc3c(C)cccc3C)nc(C)c2c1	-1	-1	24*	2	31	1
Oc1ccccc1-c1cc(C(F)(F)C(F)F)nc(-c2ccccc2)n1	0	1	14*	0	29	4
Cc1ccc(Nc2nc(Nc3ccc(C)cc3)nc(SC3=NCCS3)n2)cc1	5	5	7	1	90*	3
C=C(C)COc1ccc(-c2nc(N)ncc2-c2ccc(OC)cc2)c(O)c1	.	.	.	.	103*	.
O=[N+]([O-])c1cc2c(cc1Br)-c1ccccc1C2	.	-1	.	0	.	.
O=C(O/N=C1\CCCc2ccccc21)c1ccc(F)cc1	4	1	1	0	72*	4
CC(C)C[C@H]1COc2cc(N3CC[C@H](O)C3)ccc2S(=O)(=O)N1	.	0	.	0	.	.
Nc1n[nH]c(N)c1N=Nc1ccc(Cl)cc1Cl	2	4	20*	0	30	5
C/C(CC(=O)Nc1ccc(Cl)c(C(F)(F)F)c1)=N\NC(=O)c1cc2ccccc2cc1O	2	49	30*	0	2	0
COc1c(C(CC(C)C)OC(C)=O)ccc2c1C(=O)OCc1cc(C)cc(O)c1O2 (centres undefined)	4	2	1	0	72*	0
CCCCNC(=O)C1(C)CCCCN1Cc1ccc2ccccc2c1 (centres undefined)	.	-1	.	0	.	.
CN(CC(=O)Nc1ccc(F)c(F)c1F)C(=O)C1CCCCC1	1	0	0	0	.	-2
Cc1cccc(NC(=O)CSc2nc(=O)n(CCCN3CCOCC3)c3c2CCCC3)c1C	.	-1	.	0	.	.
CC(C)CCOc1ccc(C(=O)N2CCCC2C(=O)O)cc1 (centres undefined)	-1	0	3	0	-1	-4
CC(C)Sc1nc(N2CCOCC2)c2c3c(sc2n1)COC(C)(C)C3	1	3	-1	0	82*	2
COc1ccc(-c2nn(-c3ccccc3)cc2/C=N/NS(=O)(=O)c2ccccc2)cc1	1	2	21*	0	38	-3
CN1CCc2c(sc3c2C(=O)NC(c2cn(Cc4ccccc4)c4ccccc24)N3)C1 (centres undefined)	0	2	-6	1	79*	4
SMILES	UPR CHOP act	MPTP inh	GRIN3A LBD mod	aDG glyco act	CHOP inhibitor	XBP1 UPR activ
COc1ccc(NC(=O)C2CCCN2C(=O)OC(C)(C)C)cc1 (centres undefined)	-1	0	2	0	-10	-1
CCOc1ccc(NC(=O)Nc2cc(-c3ccccc3)sc2C(=O)OC)cc1	-1	4	21*	0	40	-4
Cc1ccc(Cn2c(=O)c3cccnc3n(CC(=O)Nc3cccc(C(F)(F)F)c3)c2=O)cc1	1	13	23*	0	45	-1
Cn1c2c(c(=O)c3ccccc31)CCCC2	2	0	0	1	.	-6
COCCCn1c(=NC(C)=O)c(C#N)cc2c(=O)n3cccc(C)c3nc21	-1	3	1	0	-17	0
COc1cccc(C(=O)OCC(=O)Nc2cc(C)on2)c1OC	1	-2	-1	0	.	0
CCn1c(SCC(=O)c2cc(C)n(CC3CCCO3)c2C)nc2ccccc21 (centres undefined)	1	0	-3	0	-19	-1
CS(=O)(=O)c1sc(C#N)c2c1C(=O)CC(c1ccccc1)C2 (centres undefined)	-11	1	0	0	107*	-11
c1ccc(CSc2ccc3nnc(-c4cccnc4)n3n2)cc1	5	-1	14*	0	16	2
CCOC(=O)c1ccc(NC(=O)CN(C)S(=O)(=O)c2ccc(Br)s2)cc1	-1	-1	-1	0	77*	-1
CCOC(=O)c1sc(N/N=C/c2cc(Br)c(O)c(OC)c2)nc1C	5	2	14*	0	.	10
CCCCCCCC/C=C\CCCCCCCC(=O)NCCO	-2	-1	10*	0	31	-1
COCCCN1C(=O)C(CC(=O)NCCN2CCOCC2)CC(C(=O)N2CCOCC2)=C1C (centres undefined)	.	0	.	0	.	.
CCCNC(=O)CN1C(=O)COc2ccc(S(=O)(=O)N3CC(C)CC(C)C3)cc21 (centres undefined)	0	-1	-1	0	.	-7
CCCC(=O)N1CCN(c2ccc([N+](=O)[O-])cc2Cl)CC1	-1	-1	-2	0	11	0
CC(=O)Nc1ccc(NC(=O)c2ccc(-c3ccc([N+](=O)[O-])cc3)o2)cc1	1	2	12*	0	.	-2
CC(=O)O[C@H]1C(=O)[C@@]2(C)C([C@H](OC(=O)c3ccccc3)[C@]3(O)C[C@H](OC(=O)[C@H](O)[C@@H](NC(=O)c4ccccc4)c4ccccc4)C(C)=C1C3(C)C)[C@]1(OC(C)=O)CO[C@@H]1C[C@@H]2O (some centres undefined)	.	.	.	.	88*	.
